ChEMBL document CHEMBL1156334, “New Angiopep-modified doxorubicin (ANG1007) and etoposide (ANG1009) chemotherapeutics with increased brain penetration” (J Med Chem, 2010)

What was measured:
[1] = system: SK-HEP1; experiment: Cytotoxicity against human SKHEP1 cells after 48 hrs by [3H]thymidine incorporation assay; type: functional, cell-based
Outline: (§1)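 Tumor cells were seeded at 5000 per well and exposed to increasing drug concentrations for 48 h. The medium was then aspirated and cells pulse-labeled for 2 h at 37 °C in fresh medium with 2 μCi/mL [methyl-3H]thymidine. Cells were harvested and tritium was counted by scintillation. Incorporation was plotted against concentration to estimate IC50.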

[2] = Cell cycle arrest in human U87MG cells assessed as accumulation at G2/M phase at 1 uM after 24 hrs by flow cytometry; type: functional, cell-based; settings: U-87MG ATCC
Outline: (§2)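 Exponentially growing U87 MG cells in flasks were treated with drug or left untreated as controls. Cells were trypsinized, washed twice in PBS, fixed in 70% ice-cold ethanol, and stained with 50 μg/mL propidium iodide plus 0.5 mg/mL RNase in 10 mM Tris, 5 mM MgCl2. DNA content was measured by flow cytometry and given as % of cells per phase, from one representative of three experiments.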

[3] = Cytotoxicity against human U87MG cells after 48 hrs by [3H]thymidine incorporation assay; type: functional, cell-based, U-87MG ATCC; settings: U-87 MG; outline: as §1
[4] = Cell cycle arrest in human U87MG cells assessed as accumulation at G0/G1 phase at 1 uM after 24 hrs by flow cytometry; type: functional, cell-based; settings: U-87MG ATCC; outline: as §2
[5] = system: Brain; experiment: Drug uptake in perfused mouse brain assessed as blood-brain transfer coefficient; type: ADME, tissue-based; settings: in vivo
Outline: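 In situ brain perfusion was done in adult male CD-1 mice. Radiolabeled drug in Krebs/bicarbonate buffer (gassed 95% O2/5% CO2, pH 7.4, 37 °C) was infused into the carotid artery for 0.5, 1, 2 or 4 min, then washed out tracer-free for 60 s. Brain homogenate radioactivity was counted (γ or liquid scintillation) and expressed as apparent Vd. Vd versus time was fitted by least-squares regression.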

[6] = system: NCI-H460; experiment: Cytotoxicity against human NCI-H460 cells after 48 hrs by [3H]thymidine incorporation assay; type: functional, cell-based; outline: as §1
[7] = Cell cycle arrest in human U87MG cells assessed as accumulation at S phase at 1 uM after 24 hrs by flow cytometry; type: functional, cell-based; settings: U-87MG ATCC; outline: as §2
[8] = Cell cycle arrest in human U87MG cells assessed as accumulation at G0/G1 phase at 33 nM after 24 hrs by flow cytometry; type: functional, cell-based; settings: U-87MG ATCC; outline: as §2
[9] = Cell cycle arrest in human U87MG cells assessed as accumulation at S phase at 33 nM after 24 hrs by flow cytometry; type: functional, cell-based; settings: U-87MG ATCC; outline: as §2
[10] = Cell cycle arrest in human U87MG cells assessed as accumulation at G2/M phase at 33 nM after 24 hrs by flow cytometry; type: functional, cell-based; settings: U-87MG ATCC; outline: as §2
[11] = Cell cycle arrest in human U87MG cells assessed as accumulation at G0/G1 phase at 100 nM after 24 hrs by flow cytometry; type: functional, cell-based; settings: U-87MG ATCC; outline: as §2
[12] = Cell cycle arrest in human U87MG cells assessed as accumulation at S phase at 100 nM after 24 hrs by flow cytometry; type: functional, cell-based; settings: U-87MG ATCC; outline: as §2
[13] = Cell cycle arrest in human U87MG cells assessed as accumulation at G2/M phase at 100 nM after 24 hrs by flow cytometry; type: functional, cell-based; settings: U-87MG ATCC; outline: as §2
[14] = Cell cycle arrest in human U87MG cells assessed as accumulation at S phase at 3 uM after 24 hrs by flow cytometry; type: functional, cell-based; settings: U-87MG ATCC; outline: as §2
[15] = Cell cycle arrest in human U87MG cells assessed as accumulation at G0/G1 phase at 3 uM after 24 hrs by flow cytometry; type: functional, cell-based; settings: U-87MG ATCC; outline: as §2
[16] = Cell cycle arrest in human U87MG cells assessed as accumulation at G2/M phase at 3 uM after 24 hrs by flow cytometry; type: functional, cell-based; settings: U-87MG ATCC; outline: as §2

| Compound | IC50 [1] [µM] | Activity [2] [%] | IC50 [3] [µM] | Activity [4] [%] | Kin [5] | IC50 [6] [µM] | Activity [7] [%] | Activity [8] [%] | Activity [9] [%] | Activity [10] [%] | Activity [11] [%] | Activity [12] [%] | Activity [13] [%] | Activity [14] [%] | Activity [15] [%] | Activity [16] [%] |
| --- | --- | --- | --- | --- | --- | --- | --- | --- | --- | --- | --- | --- | --- | --- | --- | --- |
| COc1cc([C@@H]2c3cc4c(cc3[C@@H](O[C@@H]3O[C@@H]5CO[C@@H](C)O[C@H]5[C@H](O)[C@H]3OC(=O)CCCC(=O)NCCCC[C@H](NC(=O)CNC(=O)[C@H](CCCNC(=N)N)NC(=O)[C@H](CO)NC(=O)CNC(=O)CNC(=O)[C@H](Cc3ccc(O)cc3)NC(=O)[C@H](Cc3ccccc3)NC(=O)[C@H](Cc3ccccc3)NC(=O)[C@@H](NC(=O)CCCC(=O)O[C@H]3[C@H](O[C@@H]5c6cc7c(cc6[C@@H](c6cc(OC)c(OC(=O)CN(C)C)c(OC)c6)[C@H]6C(=O)OC[C@@H]65)OCO7)O[C@@H]5CO[C@@H](C)O[C@H]5[C@@H]3O)C(C)O)C(=O)N[C@@H](CCCNC(=N)N)C(=O)N[C@@H](CC(N)=O)C(=O)N[C@@H](CC(N)=O)C(=O)N[C@@H](Cc3ccccc3)C(=O)N[C@@H](CCCCNC(=O)CCCC(=O)O[C@H]3[C@H](O[C@@H]5c6cc7c(cc6[C@@H](c6cc(OC)c(OC(=O)CN(C)C)c(OC)c6)[C@H]6C(=O)OC[C@@H]65)OCO7)O[C@@H]5CO[C@@H](C)O[C@H]5[C@@H]3O)C(=O)N[C@H](C(=O)N[C@@H](CCC(=O)O)C(=O)N[C@@H](CCC(=O)O)C(=O)N[C@@H](Cc3ccc(O)cc3)C(=O)O)[C@@H](C)O)[C@H]3COC(=O)[C@H]23)OCO4)cc(OC)c1OC(=O)CN(C)C (some centres undefined) | 0.048 | 70.8 | 0.33 | 25.7 | 22 10^-4ml/g/s | 0.148 | 3.3 | – | – | – | – | – | – | – | – | – |
| COc1cccc2c1C(=O)c1c(O)c3c(c(O)c1C2=O)C[C@@](O)(C(=O)COC(=O)CCC(=O)NCCCC[C@H](NC(=O)CNC(=O)[C@H](CCCNC(=N)N)NC(=O)[C@H](CO)NC(=O)CNC(=O)CNC(=O)[C@H](Cc1ccc(O)cc1)NC(=O)[C@H](Cc1ccccc1)NC(=O)[C@H](Cc1ccccc1)NC(=O)[C@@H](NC(=O)CCC(=O)OCC(=O)[C@]1(O)Cc2c(O)c4c(c(O)c2[C@@H](O[C@H]2C[C@H](N)[C@H](O)[C@H](C)O2)C1)C(=O)c1c(OC)cccc1C4=O)C(C)O)C(=O)N[C@@H](CCCNC(=N)N)C(=O)N[C@@H](CC(N)=O)C(=O)N[C@@H](CC(N)=O)C(=O)N[C@@H](Cc1ccccc1)C(=O)N[C@@H](CCCCNC(=O)CCC(=O)OCC(=O)[C@]1(O)Cc2c(O)c4c(c(O)c2[C@@H](O[C@H]2C[C@H](N)[C@H](O)[C@H](C)O2)C1)C(=O)c1c(OC)cccc1C4=O)C(=O)N[C@H](C(=O)N[C@@H](CCC(=O)O)C(=O)N[C@@H](CCC(=O)O)C(=O)N[C@@H](Cc1ccc(O)cc1)C(=O)O)[C@@H](C)O)C[C@@H]3O[C@H]1C[C@H](N)[C@H](O)[C@H](C)O1 (some centres undefined) | 0.0046 | – | 0.006 | – | 31 10^-4ml/g/s | 0.0073 | – | 32.3 | 10.1 | 57.3 | – | – | – | – | – | – |
| COc1cccc2c1C(=O)c1c(O)c3c(c(O)c1C2=O)C[C@@](O)(C(=O)CO)C[C@@H]3O[C@H]1C[C@H](N)[C@H](O)[C@H](C)O1 [DOXORUBICIN] | 0.01 | – | 0.018 | – | 2.5 10^-4ml/g/s | 0.011 | – | – | – | – | 30.8 | 8.9 | 59.9 | – | – | – |
| COc1cc([C@@H]2c3cc4c(cc3[C@@H](O[C@@H]3O[C@@H]5CO[C@@H](C)O[C@H]5[C@H](O)[C@H]3O)[C@H]3COC(=O)[C@H]23)OCO4)cc(OC)c1O [ETOPOSIDE] | 0.062 | – | 0.145 | – | 0.9 10^-4ml/g/s | 0.09 | – | – | – | – | – | – | – | 4.2 | 8.9 | 87 |
| CC(=O)O[C@H]1C(=O)[C@@]2(C)[C@H]([C@H](OC(=O)c3ccccc3)[C@]3(O)C[C@H](OC(=O)[C@H](O)[C@@H](NC(=O)c4ccccc4)c4ccccc4)C(C)=C1C3(C)C)[C@]1(OC(C)=O)CO[C@@H]1C[C@@H]2O [PACLITAXEL] | – | – | – | – | 6.9 10^-4ml/g/s | – | – | – | – | – | – | – | – | – | – | – |
